“And” between values parts separate entries of the source, which are not always exact repeats. Identical values can stand only once.
What was measured:
HEK-293T = experiment: Multiplex assay against HEK293T; assay type: toxicity, cell-based; details: human
Outline: (§1)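 Values for tubulin, mitochondrial-mass and membrane-permeability phenotypes are per cents of cells with healthy nuclei. These cells were identified by CellPathfinder machine-learning gating of live cells that had been stained at seeding with Hoechst33342, BioTracker Green Microtubule Cytoskeleton Dye, MitoTracker Red and Annexin V Alexa Fluor 680 and imaged on a CQ1 microscope at 37°C and 5% CO2 after compound addition. The gating first set Hoechst high-intensity objects apart from normal cells, then split normal cells into healthy, pyknosed or fragmented nuclei, and pyknosed cells into mitotic or apoptotic.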

U2OS = experiment: Multiplex assay against U2OS; assay type: toxicity, cell-based; details: human; outline: as §1
[1] = 24 h, 10 µM, compound concentration 10 uM
[2] = 48 h, 1 µM, compound concentration 1 uM
[3] = 48 h, 10 µM, compound concentration 10 uM
[4] = 12 h, 1 µM, compound concentration 1 uM
[5] = 12 h, 10 µM, compound concentration 10 uM
[6] = 24 h, 1 µM, compound concentration 1 uM

Compound: CCCN1CCC[C@@H]2Cc3n[nH]cc3C[C@H]21.Cl [QUINPIROLE HYDROCHLORIDE]
- Population Apoptotic (%) (HEK-293T; [1]): 45% and 43%
- Population Fragmented Nuclei (%) (HEK-293T; [1]): 10% and 7%
- Population Healthy Nuclei (%) (HEK-293T; [1]): 77% and 78%
- Population Hoechst High Intensity Objects (%) (HEK-293T; [1]): 4% and 2%
- Population Membrane Permeable-Phenotype (%) (HEK-293T; [1]): 0%
- Population Mitochondria Different-Phenotype (%) (HEK-293T; [1]): 38% and 43%
- Population Mitotic Cells (%) (HEK-293T; [1]): 54% and 56%
- Population Normal (%) (HEK-293T; [1]): 95% and 97%
- Population Pyknosed Nuclei (%) (HEK-293T; [1]): 11% and 13%
- Population Tubulin-Different-Phenotype (%) (HEK-293T; [1]): 27% and 13%
- Total Cell Count (HEK-293T; [1]): 529 and 406
- Population Apoptotic (%) (HEK-293T; [2]): 21% and 33%
- Population Fragmented Nuclei (%) (HEK-293T; [2]): 16% and 11%
- Population Healthy Nuclei (%) (HEK-293T; [2]): 76% and 84%
- Population Hoechst High Intensity Objects (%) (HEK-293T; [2]): 1% and 2%
- Population Membrane Permeable-Phenotype (%) (HEK-293T; [2]): 1%
- Population Mitochondria Different-Phenotype (%) (HEK-293T; [2]): 9% and 19%
- Population Mitotic Cells (%) (HEK-293T; [2]): 78% and 66%
- Population Normal (%) (HEK-293T; [2]): 98%
- Population Pyknosed Nuclei (%) (HEK-293T; [2]): 6% and 4%
- Population Tubulin-Different-Phenotype (%) (HEK-293T; [2]): 10% and 8%
- Total Cell Count (HEK-293T; [2]): 1105 and 649
- Population Apoptotic (%) (HEK-293T; [3]): 40% and 33%
- Population Fragmented Nuclei (%) (HEK-293T; [3]): 15% and 13%
- Population Healthy Nuclei (%) (HEK-293T; [3]): 78% and 80%
- Population Hoechst High Intensity Objects (%) (HEK-293T; [3]): 2% and 1%
- Population Membrane Permeable-Phenotype (%) (HEK-293T; [3]): 1% and 0%
- Population Mitochondria Different-Phenotype (%) (HEK-293T; [3]): 23% and 28%
- Population Mitotic Cells (%) (HEK-293T; [3]): 59% and 66%
- Population Normal (%) (HEK-293T; [3]): 97% and 98%
- Population Pyknosed Nuclei (%) (HEK-293T; [3]): 6%
- Population Tubulin-Different-Phenotype (%) (HEK-293T; [3]): 15% and 13%
- Total Cell Count (HEK-293T; [3]): 772 and 654
- Population Apoptotic (%) (U2OS; [4]): 71% and 61%
- Population Fragmented Nuclei (%) (U2OS; [4]): 31% and 21%
- Population Healthy Nuclei (%) (U2OS; [4]): 60% and 67%
- Population Hoechst High Intensity Objects (%) (U2OS; [4]): 2% and 0%
- Population Membrane Permeable-Phenotype (%) (U2OS; [4]): 7% and 2%
- Population Mitochondria Different-Phenotype (%) (U2OS; [4]): 1%
- Population Mitotic Cells (%) (U2OS; [4]): 28% and 38%
- Population Normal (%) (U2OS; [4]): 97% and 100%
- Population Pyknosed Nuclei (%) (U2OS; [4]): 8% and 11%
- Population Tubulin-Different-Phenotype (%) (U2OS; [4]): 3% and 2%
- Total Cell Count (U2OS; [4]): 265 and 118
- Population Apoptotic (%) (U2OS; [5]): 58% and 100%
- Population Fragmented Nuclei (%) (U2OS; [5]): 19% and 9%
- Population Healthy Nuclei (%) (U2OS; [5]): 72% and 85%
- Population Hoechst High Intensity Objects (%) (U2OS; [5]): 1% and 2%
- Population Membrane Permeable-Phenotype (%) (U2OS; [5]): 2% and 6%
- Population Mitochondria Different-Phenotype (%) (U2OS; [5]): 0% and 5%
- Population Normal (%) (U2OS; [5]): 98% and 97%
- Population Pyknosed Nuclei (%) (U2OS; [5]): 7% and 4%
- Population Tubulin-Different-Phenotype (%) (U2OS; [5]): 1% and 2%
- Total Cell Count (U2OS; [5]): 228 and 126
- Population Apoptotic (%) (U2OS; [6]): 68% and 77%
- Population Fragmented Nuclei (%) (U2OS; [6]): 27% and 18%
- Population Healthy Nuclei (%) (U2OS; [6]): 64% and 68%
- Population Hoechst High Intensity Objects (%) (U2OS; [6]): 1% and 0%
- Population Membrane Permeable-Phenotype (%) (U2OS; [6]): 4%
- Population Mitochondria Different-Phenotype (%) (U2OS; [6]): 3% and 4%
- Population Mitotic Cells (%) (U2OS; [6]): 31% and 22%
- Population Normal (%) (U2OS; [6]): 98% and 100%
- Population Pyknosed Nuclei (%) (U2OS; [6]): 7% and 13%
- Population Tubulin-Different-Phenotype (%) (U2OS; [6]): 3% and 4%
- Total Cell Count (U2OS; [6]): 299 and 138
- Population Apoptotic (%) (U2OS; [1]): 88% and 92%
- Population Fragmented Nuclei (%) (U2OS; [1]): 13% and 9%
- Population Healthy Nuclei (%) (U2OS; [1]): 80% and 82%
- Population Hoechst High Intensity Objects (%) (U2OS; [1]): 2% and 0%
- Population Membrane Permeable-Phenotype (%) (U2OS; [1]): 2% and 0%
- Population Mitochondria Different-Phenotype (%) (U2OS; [1]): 0% and 1%
- Population Mitotic Cells (%) (U2OS; [1]): 11% and 7%
- Population Normal (%) (U2OS; [1]): 97% and 99%
- Population Pyknosed Nuclei (%) (U2OS; [1]): 6% and 8%
- Population Tubulin-Different-Phenotype (%) (U2OS; [1]): 1% and 0%
- Total Cell Count (U2OS; [1]): 281 and 163
- Population Apoptotic (%) (U2OS; [2]): 75% and 78%
- Population Fragmented Nuclei (%) (U2OS; [2]): 19% and 17%
- Population Healthy Nuclei (%) (U2OS; [2]): 74% and 69%
- Population Hoechst High Intensity Objects (%) (U2OS; [2]): 1% and 3%
- Population Membrane Permeable-Phenotype (%) (U2OS; [2]): 4%
- Population Mitochondria Different-Phenotype (%) (U2OS; [2]): 1% and 5%
- Population Mitotic Cells (%) (U2OS; [2]): 25% and 21%
- Population Normal (%) (U2OS; [2]): 98% and 96%
- Population Pyknosed Nuclei (%) (U2OS; [2]): 6% and 13%
- Population Tubulin-Different-Phenotype (%) (U2OS; [2]): 2%
- Total Cell Count (U2OS; [2]): 425 and 180
- Population Apoptotic (%) (U2OS; [3]): 86% and 91%
- Population Fragmented Nuclei (%) (U2OS; [3]): 11% and 12%
- Population Healthy Nuclei (%) (U2OS; [3]): 78%
- Population Hoechst High Intensity Objects (%) (U2OS; [3]): 3% and 1%
- Population Membrane Permeable-Phenotype (%) (U2OS; [3]): 4% and 6%
- Population Mitochondria Different-Phenotype (%) (U2OS; [3]): 1% and 4%
- Population Mitotic Cells (%) (U2OS; [3]): 13% and 8%
- Population Normal (%) (U2OS; [3]): 96% and 98%
- Population Pyknosed Nuclei (%) (U2OS; [3]): 9%
- Population Tubulin-Different-Phenotype (%) (U2OS; [3]): 3% and 2%
- Total Cell Count (U2OS; [3]): 386 and 251

Reference: ChEMBL document CHEMBL5724801, “EUbOPEN Chemogenomics Library - Multiplex” (2024)
